HCV NS3 hel inh = HCV NS3 helicase inhibition; NS3 helicase DNA unwinding, Cy5 molecular beacon fluorescence; inhibition, % at 10.9 µM; actives 0.56% (n = 290,000); AID 1800;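 active = inhibition above the mean of all tested compounds plus 3 SD, set per campaign, cut at about 35% in these data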;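 also: 0% = DMSO wells and 100% = thioflavine S control wells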
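System: NS3 helicase fragment of HCV / Schedule: 1 h at 25 °C / Control set: DMSO alone as 0% and 110 µM thioflavine S as 100% / Reagent: Cy5/quencher beacon DNA duplex and ATP to start / Technique: Cy5 fluorescence / Replication: singlicate / Evaluation: % inhibition of end-to-start signal ratio versus controls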
MBD2 inh = blocks human MBD2 binding to methylated DNA. Q9UBB5. TR-FRET, MBD2 binding to methylated oligonucleotide. inhibition, % at 4.4 µM. actives 0.31% (n = 370,000). AID 686964; in the data active = inhibition above about 13%
UHRF1 binding = blocks human UHRF1 binding to methylated DNA. UHRF1 binding to methylated oligo, TR-FRET. inhibition, % at 4.4 µM. actives 0.75% (n = 370,000). AID 687016; in the data active = inhibition above about 21%;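 also: UHRF1 SRA domain binding a hemimethylated CpG hairpin DNA probe; 0% = median of test compound wells and 100% = reference inhibitor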
Target sequence (Q96T88 whole entry, looked up, the tested form may be a part): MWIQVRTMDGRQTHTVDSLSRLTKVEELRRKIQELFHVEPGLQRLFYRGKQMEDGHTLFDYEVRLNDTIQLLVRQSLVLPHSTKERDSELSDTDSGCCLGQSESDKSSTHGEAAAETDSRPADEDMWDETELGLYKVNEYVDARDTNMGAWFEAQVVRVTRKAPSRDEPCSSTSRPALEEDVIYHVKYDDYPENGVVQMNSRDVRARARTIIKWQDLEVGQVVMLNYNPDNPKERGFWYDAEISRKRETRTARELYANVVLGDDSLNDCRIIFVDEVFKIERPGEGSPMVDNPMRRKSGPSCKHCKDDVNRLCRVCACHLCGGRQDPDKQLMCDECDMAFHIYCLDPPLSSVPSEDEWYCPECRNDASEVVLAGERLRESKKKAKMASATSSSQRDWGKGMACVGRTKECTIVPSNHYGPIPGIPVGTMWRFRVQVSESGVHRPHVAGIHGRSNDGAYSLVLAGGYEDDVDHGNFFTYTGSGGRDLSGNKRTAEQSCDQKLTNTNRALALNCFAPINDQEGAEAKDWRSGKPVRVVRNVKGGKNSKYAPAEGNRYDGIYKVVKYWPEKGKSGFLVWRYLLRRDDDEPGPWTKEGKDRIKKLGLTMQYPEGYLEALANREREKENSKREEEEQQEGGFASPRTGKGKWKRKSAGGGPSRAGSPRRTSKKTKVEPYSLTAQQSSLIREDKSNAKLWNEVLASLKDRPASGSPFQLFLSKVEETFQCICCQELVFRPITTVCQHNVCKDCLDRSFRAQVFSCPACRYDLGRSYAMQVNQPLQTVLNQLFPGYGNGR
DSG3 Ab inh = blocks pemphigus antibody binding to human desmoglein-3; DSG3-coupled beads, scFv-anti-DSG3-GFP binding, flow cytometry; hits give low values; binding (percent of control), % at 10 µM; actives 0.48% (n = 310,000); P32926;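 active = binding more than 3 SD below its plate's average and above zero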;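 also: hits lower antibody fragment binding to DSG3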
DNMT1 block = DNMT1 (human) enzyme inhibition. inhibition (reported as % activation of signal), % at 10 µM. actives 0.83% (n = 360,000). DNMT1 molecular beacon, Hinp1I cleavage, fluorescence. AID 588458. P26358; in the data active = inhibition above about 50%
SUMO1 PPI mod = SUMO1-SIM interaction modulation; SUMO1 binding to a labelled peptide, TR-FRET, 1 h; inhibition, % at 20 µM; actives 0.33% (n = 360,000)
NS3 hel confirm = confirmation of Hepatitis C virus NS3 helicase inhibitors | actives 31% (n = 1,600) | inhibition, % at 10.9 µM | NS3 helicase DNA unwinding, Cy5 molecular beacon fluorescence | shares compounds with HCV NS3 hel inh;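 active = inhibition above the mean of all tested compounds plus 3 SD, cutoff set per campaign, cut at about 36% in these data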
FID counter trip = displaces DNA intercalator in HCV helicase counter-screen; DNA fluorescent intercalator displacement, fluorescence; shares compounds with HCV NS3 hel inh; inhibition, % at 7.9 µM; actives 4% (n = 1,600);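 also: 0% = vehicle and 100% = reference compound; higher means more displacement of ethidium bromide from the DNA hairpin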
DNA FID DR = counter-screen for HCV NS3 helicase inhibitors: DNA intercalator displacement dose response | shares compounds with HCV NS3 hel inh | fluorescent intercalator displacement from DNA, fluorescence | IC50, µM | 120 tested, under 10 active; call rule not given here
Numbers without * were called inactive; i = inactive; . = no result given. The list is not random: actives were taken first. Their share in the collection is about 2.5%. Rule as the data show it, unless noted: active = inhibition above about 37%; inactive = the rest.

SMILES	HCV NS3 hel inh	MBD2 inh	UHRF1 binding	DSG3 Ab inh	DNMT1 block	SUMO1 PPI mod	NS3 hel confirm	FID counter trip	others
Oc1cccc(C=Nc2cccc3ccccc23)c1O	46*	1	-2	111	-9	68*	-1	14
CC(C)C/C(O)=C/c1nc2cc(Cl)ccc2oc1=O	38*	-9	0	86	-2	-1	-1	12
COc1ccccc1CCN1CCCC(CN(C)Cc2ccc(OCCO)cc2)C1 (stereo not drawn)	3	1	1	114	2	2	.	.
CCCCNC(=O)C1c2ccccc2OCC(=O)N1CCc1ccc(OC)c(OC)c1 (stereo not drawn)	.	-1	1	.	.	2	.	.
O=C(O)C1CCN(c2nc(-c3ccccc3)c3cc(Br)ccc3n2)CC1	48*	8	3	96	0	-10	69*	-12
CCN(CCO)c1nc(SC)nc2c1sc1nc(-c3ccco3)c3c(c12)CCC3	36*	.	.	101	-3	0	81*	27
O=C(Nc1nnc(C2=COCCO2)o1)c1cccc(Br)c1	39*	4	-4	99	1	5	-8	4
O=C1CSC(=S)N1/N=C/C=C/c1ccccc1	39*	-10	-10	95	-14	-1	7	10
CC1Cc2ccccc2N1Cc1cccc(S(=O)(=O)N(C)C)c1 (stereo not drawn)	-8	-1	-2	119	-5	2	.	.
C[C@@H]1CN([C@@H](C)CO)C(=O)CCCn2nncc2CO[C@H]1CN(C)C(=O)Cc1ccccc1	.	-1	-3	.	8	9	.	.
CC(=O)Nc1ccc(S(=O)(=O)Nc2nc3ccccc3nc2Nc2cccc(O)c2)cc1	3	1	-2	94	-4	-5	.	.
CCN(CC)c1ccc(C=Nc2ccc(N(C)C)cc2)c(O)c1	37*	-6	11	142	-13	-23	3	5
COc1ccc(S(=O)(=O)Nc2cccc(S(=O)(=O)NC3=NCCC3)c2)cc1[N+](=O)[O-]	.	4	-3	104	3	-20	.	.
N#Cc1c(SCC(=O)Nc2ccc(C(F)(F)F)cc2)sc2c(O)cc(=O)[nH]c12	14	-3	2	99	1	3	.	.
NC1CCCCC1N=Cc1c(O)n(CCc2ccc(F)cc2)c(=O)[nH]c1=O (stereo not drawn)	7	1	0	100	35	-1	.	.
Oc1ccc(/C=N/Nc2cc(N3CCCC3)nc(N3CCCC3)n2)cc1O	56*	2	4	112	35	14	8	23
Nc1c(C(=O)NC2CC2)sc2nc3c(c(-c4ccco4)c12)CC/C3=C/c1ccco1	69*	.	.	.	91*	95*	99*	3	DNA FID DR=i
CCCCCOc1ccc(N2C(=O)CC(N(O)c3ccccc3)C2=O)cc1 (stereo not drawn)	45*	-2	-2	107	5	-5	7	4
N#Cc1c(NC(=O)c2ccccc2Cl)n(Cc2ccccc2)c2nc3ccccc3nc12	41*	1	10	98	54*	56*	38*	18
CC(=O)C(C(C)=O)c1c(Cl)c(O)c(O)c2c(C(=O)c3ccccc3)coc12	38*	-2	0	99	-9	-6	-10	3
Cc1ccc(-n2c(C)cc(C(=O)NS(=O)(=O)c3ccc(C)cc3)c2C)cc1	39*	3	2	102	3	2	43*	-31
COc1ccc(C2=NN(C(=O)CCCC(=O)O)C(c3cn(-c4ccccc4)nc3-c3ccccc3)C2)cc1 (stereo not drawn)	46*	-1	-1	97	2	11	43*	-16
COc1ccc(C(=O)c2coc3c2C(=O)C(=O)c2ccccc2-3)cc1	41*	0	10	108	-18	-5	-8	-3
Clc1ccccc1C1=CC(c2ccco2)n2ncnc2N1 (stereo not drawn)	41*	4	6	.	1	-28	5	-12
O=C(O)c1ccc(S(=O)(=O)N(CCc2ccccc2)Cc2ccc(Cl)cc2)cc1	45*	0	0	125	-5	10	32	11
SMILES	HCV NS3 hel inh	MBD2 inh	UHRF1 binding	DSG3 Ab inh	DNMT1 block	SUMO1 PPI mod	NS3 hel confirm	FID counter trip	others
COc1cc2c(cc1OC)C(c1ccc(Br)cc1)NC(=O)C2 (stereo not drawn)	-2	1	2	109	-2	2	.	.
CC1(C)CC(=O)C2=C(C1)N(c1ccc(F)cc1)C(=O)C2(NC(=O)c1ccccc1)C(F)(F)F (stereo not drawn)	49*	.	.	.	.	.	-7	10
CC1(C)CC(=O)C2=C(C1)OC1=C(C(=O)CC(C)(C)C1)C2c1cc([N+](=O)[O-])cc([N+](=O)[O-])c1O	43*	-1	2	81	-3	-9	78*	-18
N#C/C(=C/c1ccncc1)c1nc2ccccc2c(=O)[nH]1	-2	-1	-1	100	1	6	.	.
CCn1c(SCC(=O)c2ccc(-c3ccccc3)cc2)nnc1-c1ccc(C(C)(C)C)cc1	.	-3	4	.	.	.	.	.
CCC(C)NC(=O)C1c2cc(OC)c(OC)cc2C(=O)N(C)C1c1ccc(OC)cc1 (stereo not drawn)	0	-7	-2	.	0	2	.	.
CC(C)N1C(=O)CC(Nc2cccc3cccc(N)c23)C1=O (stereo not drawn)	40*	-13	-8	103	-15	-8	-15	10
O=C(NC1CCCC1)c1ccc2nc(-c3ccco3)c(-c3ccco3)nc2c1	37*	.	.	.	113*	36	115*	15	DNA FID DR=>79
CCN(CC)c1ccc(N=Cc2ccc(N(CC)CC)cc2O)cc1	35	-7	-2	170	-5	-15	.	.
O=C(OCCCc1cc2ccccc2c(=O)o1)c1ccc(C(F)(F)F)cc1	.	3	-1	95	16	7	.	.
O=C(CCN1C(=O)S/C(=C\C=C\c2ccccc2)C1=O)Nc1ccc(O)cc1	-3	-5	-3	113	-16	-20	.	.
O=C1OC(c2cccs2)=N/C1=C\c1ccc(-c2ccccc2Cl)o1	71*	-4	-1	112	-2	15	48*	1
CC(C)Cn1c(/C=C/c2ccco2)nc2ccccc21	55*	-3	0	95	1	-1	-14	-1
COc1ccc(Cc2nnc(NC(=O)c3ccc(F)cc3)s2)cc1OC	47*	3	3	107	-3	5	-12	-4
COc1ccc(-c2nc(=S)c3c([nH]2)Oc2ccc(C)cc2C3)cc1O	53*	2	-3	90	-21	6	12	-16

Source: PubChem BioAssay
